Measured values from ChEMBL document CHEMBL3217512, “Indole/triazole conjugates are selective inhibitors and inducers of bacterial biofilms” (Medchemcomm, 2013).
pIC50: −log10 of the molar value.

What was measured:
Staphylococcus aureus [1] = test: Antimicrobial activity against Staphylococcus aureus 29213 assessed as effect on planktonic growth at PC75 after 2 to 24 hrs by colony count method; format: organism-based; settings: in vivo
Staphylococcus aureus [2] = test: Antimicrobial activity against Staphylococcus aureus 29213 assessed as effect on planktonic growth at PC50 after 2 to 24 hrs by colony count method; format: organism-based; settings: in vivo
Staphylococcus aureus [3] = test: Antimicrobial activity against Staphylococcus aureus 29213 assessed as effect on planktonic growth at PC25 after 2 to 24 hrs by colony count method; format: organism-based; settings: in vivo
Staphylococcus aureus [4] = test: Antimicrobial activity against Staphylococcus aureus 29213 assessed as effect on planktonic growth at PC75 after 2 to 24 hrs; format: organism-based; settings: in vivo
Staphylococcus aureus [5] = test: Antimicrobial activity against Staphylococcus aureus 29213 assessed as effect on planktonic growth at PC50 after 2 to 24 hrs; format: organism-based; settings: in vivo
Staphylococcus aureus [6] = test: Antimicrobial activity against Staphylococcus aureus 29213 assessed as effect on planktonic growth at PC25 after 2 to 24 hrs; format: organism-based; settings: in vivo
Acinetobacter baumannii [7] = test: Antimicrobial activity against Acinetobacter baumannii 19606 assessed as effect on planktonic growth at PC75 after 2 to 24 hrs by colony count method; set-up: species or system ATCC 19606
Acinetobacter baumannii [8] = test: Antimicrobial activity against Acinetobacter baumannii 19606 assessed as effect on planktonic growth at PC50 after 2 to 24 hrs by colony count method; set-up: species or system ATCC 19606
Acinetobacter baumannii [9] = test: Antimicrobial activity against Acinetobacter baumannii 19606 assessed as effect on planktonic growth at PC25 after 2 to 24 hrs by colony count method; set-up: species or system ATCC 19606
Acinetobacter baumannii [10] = test: Antimicrobial activity against Acinetobacter baumannii 19606 assessed as effect on planktonic growth at PC75 after 2 to 24 hrs; set-up: species or system ATCC 19606
Acinetobacter baumannii [11] = test: Antimicrobial activity against Acinetobacter baumannii 19606 assessed as effect on planktonic growth at PC50 after 2 to 24 hrs; set-up: species or system ATCC 19606
Acinetobacter baumannii [12] = test: Antimicrobial activity against Acinetobacter baumannii 19606 assessed as effect on planktonic growth at PC25 after 2 to 24 hrs; set-up: species or system ATCC 19606
Escherichia coli [13] = test: Antimicrobial activity against Escherichia coli K-12 ER2718 assessed as effect on planktonic growth at PC75 after 2 to 24 hrs by colony count method; format: organism-based; settings: in vivo
Escherichia coli [14] = test: Antimicrobial activity against Escherichia coli K-12 ER2718 assessed as effect on planktonic growth at PC50 after 2 to 24 hrs by colony count method; format: organism-based; settings: in vivo
Escherichia coli [15] = test: Antimicrobial activity against Escherichia coli K-12 ER2718 assessed as effect on planktonic growth at PC25 after 2 to 24 hrs by colony count method; format: organism-based
Escherichia coli [16] = test: Antimicrobial activity against Escherichia coli K-12 ER2718 assessed as effect on planktonic growth at PC75 after 2 to 24 hrs; format: organism-based; settings: in vivo
Escherichia coli [17] = test: Antimicrobial activity against Escherichia coli K-12 ER2718 assessed as effect on planktonic growth at PC50 after 2 to 24 hrs; format: organism-based
Escherichia coli [18] = test: Antimicrobial activity against Escherichia coli K-12 ER2718 assessed as effect on planktonic growth at PC25 after 2 to 24 hrs; format: organism-based
Staphylococcus aureus [19] = test: Antimicrobial activity against methicillin-resistant Staphylococcus aureus BAA 44 assessed as effect on planktonic growth at IC50 after 2 to 24 hrs by colony count method; format: organism-based; settings: in vivo
Staphylococcus aureus [20] = test: Antimicrobial activity against Staphylococcus aureus 29213 assessed as effect on planktonic growth at IC50 after 2 to 24 hrs by colony count method; format: organism-based; settings: in vivo
Acinetobacter baumannii [21] = test: Antimicrobial activity against Acinetobacter baumannii 19606 assessed as effect on planktonic growth at IC50 after 2 to 24 hrs by colony count method; set-up: species or system ATCC 19606
Escherichia coli [22] = test: Antimicrobial activity against Escherichia coli K-12 ER2718 assessed as effect on planktonic growth at IC50 after 2 to 24 hrs by colony count method; format: organism-based
Staphylococcus aureus [23] = test: Antimicrobial activity against methicillin-resistant Staphylococcus aureus BAA 44 assessed as effect on planktonic growth at IC50 after 2 to 24 hrs; format: organism-based; settings: in vivo
Staphylococcus aureus [24] = test: Antimicrobial activity against Staphylococcus aureus 29213 assessed as effect on planktonic growth at IC50 after 2 to 24 hrs; format: organism-based; settings: in vivo
Acinetobacter baumannii [25] = test: Antimicrobial activity against Acinetobacter baumannii 19606 assessed as effect on planktonic growth at IC50 after 2 to 24 hrs; set-up: species or system ATCC 19606
Escherichia coli [26] = test: Antimicrobial activity against Escherichia coli K-12 ER2718 assessed as effect on planktonic growth at IC50 after 2 to 24 hrs; format: organism-based
Staphylococcus aureus [27] = test: Induction of biofilm formation in Staphylococcus aureus 29213 at 50 uM after 24 hrs by crystal violet staining-based assay relative to control; format: functional
Outline: (§1)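 Static biofilm assay with compounds at 50 μM and crystal violet read-out, relative to an untreated control. Compounds increasing biofilm by less than 50% were called inducers, and by more than 50% strong inducers.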

Acinetobacter baumannii [28] = test: Induction of biofilm formation in Acinetobacter baumannii 19606 at 50 uM after 24 hrs by crystal violet staining-based assay relative to control; format: functional, ATCC 19606 = CIP 70.34 = JCM 6841; outline: as §1
Escherichia coli [29] = test: Induction of biofilm formation in Escherichia coli K-12 ER2718 at 50 uM after 24 hrs by crystal violet staining-based assay relative to control; format: functional; outline: as §1
Staphylococcus aureus [30] = test: Inhibition of biofilm formation in methicillin-resistant Staphylococcus aureus BAA 44 at 150 uM after 24 hrs by crystal violet staining-based assay relative to control; format: functional; settings: BAA 44, 24 h
Outline: (§2)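 Static biofilm development in MRSA, read out by crystal violet staining against an untreated control. Initial screen at 150 μM. Inhibitors then went to dose-response, with IC50 taken as the concentration giving 50% inhibition of biofilm growth. Induction was judged at 50 μM: under 50% induction counted as "inducer", over 50% as "strong inducer".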

Staphylococcus aureus [31] = test: Antimicrobial activity against Staphylococcus aureus 29213 assessed as effect on planktonic growth at 50 uM after 2 to 24 hrs; format: organism-based
Outline: (§3)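 Growth curve analysis of planktonic bacteria with each biofilm inducer at 50 μM, used to assess toxicity.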

Acinetobacter baumannii [32] = test: Antimicrobial activity against Acinetobacter baumannii 19606 assessed as effect on planktonic growth at 50 uM after 2 to 24 hrs; set-up: species or system ATCC 19606; outline: as §3
Escherichia coli [33] = test: Antimicrobial activity against Escherichia coli K-12 ER2718 assessed as effect on planktonic growth at 50 uM after 2 to 24 hrs; format: organism-based; outline: as §3
Staphylococcus aureus [34] = test: Antimicrobial activity against methicillin-resistant Staphylococcus aureus BAA 44 assessed as effect on planktonic growth at PC75 after 2 to 24 hrs by colony count method; format: organism-based; settings: in vivo
Staphylococcus aureus [35] = test: Antimicrobial activity against methicillin-resistant Staphylococcus aureus BAA 44 assessed as effect on planktonic growth at PC50 after 2 to 24 hrs by colony count method; format: organism-based; settings: in vivo
Staphylococcus aureus [36] = test: Antimicrobial activity against methicillin-resistant Staphylococcus aureus BAA 44 assessed as effect on planktonic growth at PC25 after 2 to 24 hrs by colony count method; format: organism-based; settings: in vivo
Staphylococcus aureus [37] = test: Antimicrobial activity against methicillin-resistant Staphylococcus aureus BAA 44 assessed as effect on planktonic growth at PC75 after 2 to 24 hrs; format: organism-based; settings: in vivo
Staphylococcus aureus [38] = test: Antimicrobial activity against methicillin-resistant Staphylococcus aureus BAA 44 assessed as effect on planktonic growth at PC50 after 2 to 24 hrs; format: organism-based; settings: in vivo
Staphylococcus aureus [39] = test: Antimicrobial activity against methicillin-resistant Staphylococcus aureus BAA 44 assessed as effect on planktonic growth at PC25 after 2 to 24 hrs; format: organism-based; settings: in vivo
Staphylococcus aureus [40] = test: Induction of biofilm formation in methicillin-resistant Staphylococcus aureus BAA 44 at 50 uM after 24 hrs by crystal violet staining-based assay relative to control; format: functional; outline: as §2
Staphylococcus aureus [41] = test: Inhibition of biofilm formation in Staphylococcus aureus 29213 at 150 uM after 24 hrs by crystal violet staining-based assay relative to control; format: functional; settings: Staphylococcus aureus, 29213, 24 h
Acinetobacter baumannii [42] = test: Inhibition of biofilm formation in Acinetobacter baumannii 19606 at 150 uM after 24 hrs by crystal violet staining-based assay relative to control; format: functional; settings: ATCC 19606 = CIP 70.34 = JCM 6841, 24 h
Staphylococcus aureus [43] = test: Antimicrobial activity against methicillin-resistant Staphylococcus aureus BAA 44 assessed as effect on planktonic growth at 50 uM after 2 to 24 hrs; format: organism-based
Outline: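 Growth-curve analysis of planktonic MRSA in the presence of each biofilm inducer at 50 μM, to check for toxicity.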

Escherichia coli [44] = test: Inhibition of biofilm formation in Escherichia coli K-12 ER2718 at 150 uM after 24 hrs by crystal violet staining-based assay relative to control; format: functional; settings: K-12 ER2718, 24 h
Escherichia coli [45] = test: Induction of biofilm formation in Escherichia coli K-12 ER2718 assessed as concentration required for 50% promotion of biofilm formation after 24 hrs by crystal violet staining-based assay; format: functional
Outline: (§4)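 For strong inducers of E. coli biofilm, dose-response curves were run in the static crystal violet assay. PC25, PC50 and PC75 are the concentrations promoting biofilm formation by 25%, 50% and 75%.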

Escherichia coli [46] = test: Induction of biofilm formation in Escherichia coli K-12 ER2718 assessed as concentration required for 25% promotion of biofilm formation after 24 hrs by crystal violet staining-based assay; format: functional; outline: as §4
Staphylococcus aureus [47] = test: Inhibition of biofilm formation in Staphylococcus aureus 29213 after 24 hrs by crystal violet staining-based assay; format: functional, organism-based; settings: Staphylococcus aureus, 29213, 24 h
Outline: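 Compounds active in the 150 μM screen were taken into dose-response studies under static conditions with a crystal violet read-out. IC50 is the concentration that inhibits 50% of biofilm growth relative to an untreated control.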

Escherichia coli [48] = test: Induction of biofilm formation in Escherichia coli K-12 ER2718 assessed as concentration required for 75% promotion of biofilm formation after 24 hrs by crystal violet staining-based assay; format: functional; outline: as §4

SMILES | Activity (Acinetobacter baumannii [7]) | Activity (Acinetobacter baumannii [8]) | Activity (Acinetobacter baumannii [9]) | Activity (Acinetobacter baumannii [10]) | Activity (Acinetobacter baumannii [11]) | Activity (Acinetobacter baumannii [12]) | Activity (Escherichia coli [13]) | Activity (Escherichia coli [14]) | Activity (Escherichia coli [15]) | Activity (Escherichia coli [16]) | Activity (Escherichia coli [17]) | Activity (Escherichia coli [18]) | Activity (Staphylococcus aureus [19]) | Activity (Staphylococcus aureus [20]) | Activity (Acinetobacter baumannii [21]) | Activity (Escherichia coli [22]) | Activity (Staphylococcus aureus [23]) | Activity (Staphylococcus aureus [24]) | Activity (Acinetobacter baumannii [25]) | Activity (Escherichia coli [26]) | other results
O=C(NCCn1cc(Cc2c(Br)[nH]c3ccccc23)nn1)c1ccccc1F | Non-toxic | Non-toxic | Non-toxic | Non-toxic | Non-toxic | Non-toxic | Non-toxic | Non-toxic | Non-toxic | Non-toxic | Non-toxic | Non-toxic | Non-toxic | Non-toxic | Non-toxic | Non-toxic | Non-toxic | Non-toxic | Non-toxic | Non-toxic | Activity (Staphylococcus aureus [1]): Non-toxic; Activity (Staphylococcus aureus [2]): Non-toxic; Activity (Staphylococcus aureus [3]): Non-toxic; Activity (Staphylococcus aureus [4]): Non-toxic; Activity (Staphylococcus aureus [5]): Non-toxic; Activity (Staphylococcus aureus [6]): Non-toxic; Activity (Staphylococcus aureus [27]): <50%; Activity (Acinetobacter baumannii [28]): <50%; Activity (Escherichia coli [29]): <50%; inhibition at 150 µM (Staphylococcus aureus [30]): 20%; Activity (Staphylococcus aureus [31]): Non-toxic; Activity (Acinetobacter baumannii [32]): Non-toxic; Activity (Escherichia coli [33]): Non-toxic
CCCCCCNC(=O)Cn1cc(Cc2c(Br)[nH]c3ccccc23)nn1 | – | – | – | – | – | – | – | – | – | – | – | – | Non-toxic | Non-toxic | Non-toxic | Non-toxic | Non-toxic | Non-toxic | Non-toxic | Non-toxic | Activity (Staphylococcus aureus [34]): Non-toxic; Activity (Staphylococcus aureus [35]): Non-toxic; Activity (Staphylococcus aureus [36]): Non-toxic; Activity (Staphylococcus aureus [37]): Non-toxic; Activity (Staphylococcus aureus [38]): Non-toxic; Activity (Staphylococcus aureus [39]): Non-toxic; Activity (Staphylococcus aureus [40]): <50%; inhibition at 150 µM (Staphylococcus aureus [41]): < 5%; inhibition at 150 µM (Acinetobacter baumannii [42]): 17%; Activity (Staphylococcus aureus [43]): Non-toxic; inhibition at 150 µM (Escherichia coli [44]): < 5%
CCCCCCCc1ccc(C(=O)NCCn2cc(Cc3csc4ccccc34)nn2)cc1 | Non-toxic | Non-toxic | Non-toxic | Non-toxic | Non-toxic | Non-toxic | Non-toxic | Non-toxic | Non-toxic | Non-toxic | Non-toxic | Non-toxic | Non-toxic | Non-toxic | Non-toxic | Non-toxic | Non-toxic | Non-toxic | Non-toxic | Non-toxic | Activity (Escherichia coli [45]): 56.3 µM; Activity (Escherichia coli [46]): 22.2 µM; Activity (Acinetobacter baumannii [28]): <50%; Activity (Escherichia coli [29]): >50%; inhibition at 150 µM (Staphylococcus aureus [30]): < 5%; pIC50 (Staphylococcus aureus [47]): 4.08; Activity (Acinetobacter baumannii [32]): Non-toxic; Activity (Escherichia coli [48]): 93.8 µM; Activity (Escherichia coli [33]): Non-toxic
